Compound activity from PubChem BioAssay.
This is a sample that favours compounds with a hit; in the whole collection about 4.5% have one here.
OX1R antag-1: OX1R (HCRTR1) antagonists, primary screen, fluorescence, CHO/OX1R cells, Fluo-8 calcium, orexin A. AID 434989, 2010. inhibition, % at 5 µM. Fluo-8 calcium fluorescence. actives 0.43% (n = 330,000);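 active = inhibition above its plate's threshold, mean inhibition of all tested compounds on the plate plus 3 SD, cut at about 37% in these data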
TAAR1 ag: human TAAR1 agonists, primary screen, Fluo-8 calcium fluorescence, CHO RD-HGA16 cells; actives 0.99% (n = 360,000); vehicle wells 0%, saturating PEA agonist 100%; Trace amine-associated receptor 1 (Homo sapiens), Q96RJ0; activation, % at 3 µM; AID 624467, 2012;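 active = activation above the mean activation of all test compounds in the run plus 3 SD, cut at about 38% in these data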
Target sequence (Q96RJ0 whole entry, looked up): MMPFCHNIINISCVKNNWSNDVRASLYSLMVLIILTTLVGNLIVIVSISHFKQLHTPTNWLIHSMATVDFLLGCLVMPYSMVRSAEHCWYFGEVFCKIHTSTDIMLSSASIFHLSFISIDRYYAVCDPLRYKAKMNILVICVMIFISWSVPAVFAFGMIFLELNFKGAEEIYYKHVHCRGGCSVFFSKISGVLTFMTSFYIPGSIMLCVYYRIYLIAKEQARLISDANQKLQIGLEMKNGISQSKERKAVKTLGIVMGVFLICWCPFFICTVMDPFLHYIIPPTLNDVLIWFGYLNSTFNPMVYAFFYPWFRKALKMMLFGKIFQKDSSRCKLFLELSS
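Signal – calcium-sensitive Fluo-8 signal, excitation 470-495, emission 515-575 nm · System – RD-HGA16 (CHO) cells co-expressing Gα16 and hTAAR1 · Incubation – 17-24 h seeding, 75 min 37 °C dye, 30 min RT · Compound dosing – 3 µM single concentration · Repeats – no replicates (n 1)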
OX1R antag-2: antagonists of human orexin 1 receptor (OX1R). OX1R-expressing cells, FRET antagonist read-out. inhibition, % at 6.6 µM. actives 1.8% (n = 330,000); in the data active = inhibition mostly above about 38%, no sharp cut-off; inactive = mostly below about 40%
GPR7 antag: GPR7 receptor antagonists, primary screen, cell-based, fluorescence, single concentration; GPR7-expressing cells, fluorescence antagonist assay; Neuropeptides B/W receptor type 1 (Homo sapiens), P48145; inhibition, % at 4.4 µM; AID 1861, 2009; actives 1.1% (n = 290,000); in the data active = inhibition above about 16%, passing the limit was not always enough;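 note: cells stimulated with the agonist NPW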
Target sequence (P48145 whole entry, looked up): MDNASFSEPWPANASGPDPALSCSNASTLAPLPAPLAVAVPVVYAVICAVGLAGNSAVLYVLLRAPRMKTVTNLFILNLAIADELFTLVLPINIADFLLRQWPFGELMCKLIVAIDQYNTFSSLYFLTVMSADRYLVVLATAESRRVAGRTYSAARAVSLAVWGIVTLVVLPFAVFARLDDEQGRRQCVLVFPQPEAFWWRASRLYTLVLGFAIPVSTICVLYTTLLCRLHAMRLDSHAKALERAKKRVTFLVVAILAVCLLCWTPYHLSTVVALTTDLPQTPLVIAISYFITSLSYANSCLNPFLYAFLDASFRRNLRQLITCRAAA
CHO parental Ca: ATP-evoked calcium signal inhibitors, parental CHO, primary screen, counter-screen for OX1R antagonist project, cell-based, fluorescence, Fluo-8 calcium dye. inhibition, % at 5.6 µM. parental CHO-K1, ATP-induced calcium, Fluo-8 fluorescence. actives 0.63% (n = 330,000);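 active = inhibition above that plate's mean sample inhibition plus 3 SD, cut at about 26% in these data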
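Test system: untransfected parental CHO cell line; also added: ATP stimulus; dosing: 5.6 µM, single dose; signal: calcium-sensitive Fluo-8 fluorescence; measure: percent inhibition of ATP-evoked calcium rise, normalized to controls; benchmarks: low control ATP plus DMSO, high control DMSO only; replication: one well per compound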
TAAR1 antagonist: human TAAR1 antagonists, primary screen, Fluo-8 calcium fluorescence, CHO RD-HGA16 cells; inhibition, % at 3 µM; AID 624466, 2012; antagonist; Trace amine-associated receptor 1 (Homo sapiens), Q96RJ0; actives 1.5% (n = 360,000);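 active = inhibition above a per-plate cutoff, the mean inhibition of test compounds on that plate plus 3 SD, cut at about 49% in these data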
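Test system: CHO RD-HGA16 cells bearing hTAAR1 | Reagent: β-PEA, EC80 | Compound dosing: 3 µM, single point | Schedule: Dye loading 75 min at 37 °C, then 30 min room temperature | Signal: Calcium fluorescence with Fluo-8 | Evaluation: Percent inhibition of PEA-evoked calcium signal, max/basal emission ratio | Control set: DMSO-only wells and EC80 β-PEA-stimulated wells | Repeats: Singlicate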
GPR7 antag conf: GPR7 receptor antagonists, confirmation, cell-based, fluorescence, single concentration | shares compounds with GPR7 antag | GPR7-expressing cells, calcium fluorescence antagonist mode | inhibition, % at 4.4 µM | actives 52% (n = 2,400); in the data active = inhibition above about 24%;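 note: stimulated with the GPR7 agonist NPW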
MCHR1 antagonist: MCHR1 antagonists in cells, counter-screen for GPR7 antagonist project, cell-based, fluorescence, human; shares compounds with GPR7 antag; MCHR1-expressing cells, fluorescence antagonist assay; inhibition, % at 4.4 µM; actives 62% (n = 2,400); AID 2148, 2009; in the data active = inhibition above about 22%
Large screens that a line does not name were inactive (follow-up assays come after a bar, where shown).

CCN(CC)S(=O)(=O)c1ccc(NC(=O)COc2nc3ccccc3nc2N2CCOCC2)cc1	GPR7 antag 23.8 | GPR7 antag conf inactive | MCHR1 antagonist inactive
Cc1ccccc1OCCNc1cc(N2CC(C)NC(C)C2)ccc1[N+](=O)[O-] (stereo unspecified)	TAAR1 ag 48.6, GPR7 antag 38.9 | GPR7 antag conf 53.1 | MCHR1 antagonist 67.1
CCOC(=O)CSc1nc(N)c(C#N)c(-c2ccc(OCC)cc2)c1C#N	GPR7 antag 22.0 | GPR7 antag conf inactive | MCHR1 antagonist 21.8
Cc1cc(NC(=O)CN2CCOCC2)n(-c2ccccc2)n1	none
CN1CCN(c2ccc(C(F)(F)F)cc2NC(=O)Nc2ccccc2)CC1	TAAR1 ag 52.5, GPR7 antag 62.2 | GPR7 antag conf 43.0 | MCHR1 antagonist 49.0
CC(=O)Oc1ccc(N(C(C)=O)S(=O)(=O)c2ccc(C)c([N+](=O)[O-])c2)cc1	none
N/N=C(/Cc1nc2ccccc2[nH]1)c1ccc([N+](=O)[O-])cc1	GPR7 antag 36.1 | GPR7 antag conf inactive | MCHR1 antagonist inactive
CN(CCOc1ccccc1)C(=S)Nc1ccc(OC(F)F)cc1	GPR7 antag 30.9 | GPR7 antag conf inactive | MCHR1 antagonist 32.0
O=C(CN1CCN(S(=O)(=O)c2ccc(Cl)cc2)CC1)Nc1ccc(F)cc1F	GPR7 antag 24 (no result: TAAR1 ag, TAAR1 antagonist) | GPR7 antag conf 34 | MCHR1 antagonist 22
Cc1ccc(NCc2nnc(SCC(=O)Nc3nnc(C)s3)n2C)cc1	none
CC1CC1C(=O)Nc1cc(C(F)(F)F)ccc1N1CCOCC1 (stereo unspecified)	none
COc1ccccc1-c1nc2s/c(=C\c3cccs3)c(=O)n2n1	none
Cn1cc(Cc2ccc(C(=O)N3CCCCC3)cn2)c2ccccc21	none (no result: OX1R antag-1, OX1R antag-2, GPR7 antag, CHO parental Ca)
CCc1ccc(OCC(=O)Nc2ccc3c(c2)COC3=O)cc1	GPR7 antag 35.9 | GPR7 antag conf inactive | MCHR1 antagonist 36.9
O=C(CN1C(=O)/C(=C\c2cccc(Cl)c2)Sc2ccccc21)NCCCN1CCOCC1	GPR7 antag 25.1 | GPR7 antag conf 26.5 | MCHR1 antagonist 35.5
COc1cc(NC(=O)CNc2cccc(S(=O)(=O)N3CCCC3)c2)cc(OC)c1	GPR7 antag 31 | GPR7 antag conf inactive | MCHR1 antagonist inactive
CN=c1scc(-c2ccc(F)cc2)n1/N=C/c1ccc(O)c(O)c1	GPR7 antag 23 (no result: OX1R antag-1, OX1R antag-2, CHO parental Ca) | GPR7 antag conf 33 | MCHR1 antagonist inactive
CCCCOC(=O)c1ccc(NC(=O)c2ccccc2OC)cc1	none
Cc1nn(CC(=O)N2CCc3ccccc3C2)c(C)c1Cl	none
CCCCNC(=S)NC(=O)c1ccc([N+](=O)[O-])cc1	none
Cc1ccccc1NC(=O)CSCc1nc(N)nc(Nc2ccccc2C)n1	GPR7 antag 21.0 | GPR7 antag conf inactive | MCHR1 antagonist inactive
CCOc1cc(C(c2c(C)[nH][nH]c2=O)c2c(C)[nH][nH]c2=O)cc([N+](=O)[O-])c1O	none
COc1ccc2c(c1)C(=O)N(c1ccccc1)C(=O)C2	GPR7 antag 28 | GPR7 antag conf inactive | MCHR1 antagonist inactive
Cc1cc(Cl)ccc1NNC(=O)c1cccs1	GPR7 antag 22.9 | GPR7 antag conf inactive | MCHR1 antagonist inactive
Clc1ccc2c(NCc3ccco3)ncnc2c1	GPR7 antag 23.1 | GPR7 antag conf inactive | MCHR1 antagonist inactive
CCc1ccc(C2CC(c3ccccc3C)n3nc(N)nc3N2)cc1 (stereo unspecified)	GPR7 antag 25.2 | GPR7 antag conf inactive | MCHR1 antagonist inactive
CCC(C)c1ccc(NC(=O)NCCN2CCCCC2)cc1 (stereo unspecified)	GPR7 antag 31.9 | GPR7 antag conf inactive | MCHR1 antagonist inactive
COc1ccc(NC(=O)Cn2nnc(-c3ccccc3NC(=O)c3cccs3)n2)cc1	none
O=C(O)C1CCCCC1C(=O)NCc1ccccc1 (stereo unspecified)	none
CCc1c(C)sc(NC(=S)Nc2cccnc2)c1C(=O)OC	none
Cc1ccc(C)c(NC(=O)N2CCCCCC2)c1	none
COc1cc(OC)c(CN2CCN(c3ccc(F)cc3)CC2)cc1Br	GPR7 antag 21.8 | GPR7 antag conf inactive | MCHR1 antagonist inactive
Cc1ccc(S(=O)(=O)Nc2cc(S(=O)(=O)N3CCCCC3)ccc2N2CCOCC2)cc1	GPR7 antag 33 | GPR7 antag conf inactive | MCHR1 antagonist inactive
FC(F)Sc1ccc(NC(=S)NCc2ccccc2)cc1	GPR7 antag 46.0 | GPR7 antag conf 36.6 | MCHR1 antagonist 51.2
O=C(CC1CCCC1)N[C@H](C(=O)N1CCC[C@H]1C(=O)NC1CCCC1)c1ccccc1	none (no result: OX1R antag-1, OX1R antag-2, GPR7 antag, CHO parental Ca)
O=S(=O)(Nc1cccnc1)c1ccccc1	none
CCC(C)c1ccc(OCC(=O)Nc2ccc3c(c2)C(=O)NC3=O)cc1 (stereo unspecified)	GPR7 antag 30.3 | GPR7 antag conf 39.8 | MCHR1 antagonist 67.0
Cc1ccc(NC(=O)c2ccccc2F)cc1S(=O)(=O)N1CCCCCC1	GPR7 antag 22 | GPR7 antag conf inactive | MCHR1 antagonist 54
CC1=NN(C(C#N)c2ccccc2)C(c2ccccc2)C1 (stereo unspecified)	GPR7 antag 36.7 | GPR7 antag conf inactive | MCHR1 antagonist inactive
CCC(C)NS(=O)(=O)c1ccc(NC(=O)c2cccs2)cc1 (stereo unspecified)	none
O=c1cc(CSc2nnc(Nc3ccccc3)s2)nc2sccn12	none
Nc1sc2c(c1C(=O)c1ccccc1)CCCC2	none
